Results taken from paper PMC3747510 (Scientific Reports, 2013).
Where a chain is given by its changes, count along the chain named. Converted amounts (≈) assume the structure as drawn.

Assays:
SpLeuRS [1] = biological target: T1, SpLeuRS (Streptococcus pneumoniae serotype 4, UniProt Q97SS0); assay: ATP-PPi exchange; assay type: biochemical; conditions: 200 μM ZCL039
T1 sequence (Q97SS0 1-833): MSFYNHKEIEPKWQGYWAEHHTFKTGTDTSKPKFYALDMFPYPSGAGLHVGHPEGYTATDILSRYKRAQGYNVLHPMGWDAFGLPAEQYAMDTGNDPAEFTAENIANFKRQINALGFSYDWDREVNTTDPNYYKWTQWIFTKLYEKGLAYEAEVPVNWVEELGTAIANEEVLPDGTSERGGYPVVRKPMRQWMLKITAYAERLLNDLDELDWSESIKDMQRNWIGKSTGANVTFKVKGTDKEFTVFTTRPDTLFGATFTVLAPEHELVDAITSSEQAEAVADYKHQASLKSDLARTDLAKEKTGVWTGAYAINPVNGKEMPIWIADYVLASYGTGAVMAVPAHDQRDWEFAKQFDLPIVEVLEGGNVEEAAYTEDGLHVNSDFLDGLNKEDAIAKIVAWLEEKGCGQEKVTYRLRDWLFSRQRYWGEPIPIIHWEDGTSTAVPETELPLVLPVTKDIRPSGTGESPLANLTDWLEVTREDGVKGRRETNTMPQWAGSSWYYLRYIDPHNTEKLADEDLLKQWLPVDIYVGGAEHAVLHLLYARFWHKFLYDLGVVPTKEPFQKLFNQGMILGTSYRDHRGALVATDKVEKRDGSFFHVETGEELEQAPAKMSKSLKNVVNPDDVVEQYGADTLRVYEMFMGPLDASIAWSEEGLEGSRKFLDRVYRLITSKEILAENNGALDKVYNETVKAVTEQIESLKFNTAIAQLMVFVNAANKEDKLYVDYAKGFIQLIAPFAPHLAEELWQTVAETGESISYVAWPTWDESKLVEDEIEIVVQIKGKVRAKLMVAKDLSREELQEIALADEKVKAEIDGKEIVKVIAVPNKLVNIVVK
Outline: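 Leucine activation (ATP-PPi exchange) at 37°C with 10 nM N-His6 SpLeuRS, expressed in E. coli BL21(DE3) and Ni-NTA purified. Run with or without test compound in DMSO. The [32P]ATP formed was separated and counted. Means of three independent experiments.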

SpLeuRS [2] = biological target: T1, SpLeuRS; assay: Inhibitory kinetics of SpLeuRS aminoacylation; assay type: biochemical; conditions: for Ki: 2 nM SpLeuRS
Outline: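 Test compound at 0, 2 or 8 μM. Substrate-velocity data were linearized by reciprocal fitting into Lineweaver-Burk plots to derive kinetic constants and inhibition mode.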

Human cytosolic LeuRS = Human cytosolic LeuRS (Homo sapiens, UniProt Q9P2J5); assay: Aminoacylation inhibition; assay type: biochemical
Chain of Human cytosolic LeuRS (Q9P2J5 whole entry): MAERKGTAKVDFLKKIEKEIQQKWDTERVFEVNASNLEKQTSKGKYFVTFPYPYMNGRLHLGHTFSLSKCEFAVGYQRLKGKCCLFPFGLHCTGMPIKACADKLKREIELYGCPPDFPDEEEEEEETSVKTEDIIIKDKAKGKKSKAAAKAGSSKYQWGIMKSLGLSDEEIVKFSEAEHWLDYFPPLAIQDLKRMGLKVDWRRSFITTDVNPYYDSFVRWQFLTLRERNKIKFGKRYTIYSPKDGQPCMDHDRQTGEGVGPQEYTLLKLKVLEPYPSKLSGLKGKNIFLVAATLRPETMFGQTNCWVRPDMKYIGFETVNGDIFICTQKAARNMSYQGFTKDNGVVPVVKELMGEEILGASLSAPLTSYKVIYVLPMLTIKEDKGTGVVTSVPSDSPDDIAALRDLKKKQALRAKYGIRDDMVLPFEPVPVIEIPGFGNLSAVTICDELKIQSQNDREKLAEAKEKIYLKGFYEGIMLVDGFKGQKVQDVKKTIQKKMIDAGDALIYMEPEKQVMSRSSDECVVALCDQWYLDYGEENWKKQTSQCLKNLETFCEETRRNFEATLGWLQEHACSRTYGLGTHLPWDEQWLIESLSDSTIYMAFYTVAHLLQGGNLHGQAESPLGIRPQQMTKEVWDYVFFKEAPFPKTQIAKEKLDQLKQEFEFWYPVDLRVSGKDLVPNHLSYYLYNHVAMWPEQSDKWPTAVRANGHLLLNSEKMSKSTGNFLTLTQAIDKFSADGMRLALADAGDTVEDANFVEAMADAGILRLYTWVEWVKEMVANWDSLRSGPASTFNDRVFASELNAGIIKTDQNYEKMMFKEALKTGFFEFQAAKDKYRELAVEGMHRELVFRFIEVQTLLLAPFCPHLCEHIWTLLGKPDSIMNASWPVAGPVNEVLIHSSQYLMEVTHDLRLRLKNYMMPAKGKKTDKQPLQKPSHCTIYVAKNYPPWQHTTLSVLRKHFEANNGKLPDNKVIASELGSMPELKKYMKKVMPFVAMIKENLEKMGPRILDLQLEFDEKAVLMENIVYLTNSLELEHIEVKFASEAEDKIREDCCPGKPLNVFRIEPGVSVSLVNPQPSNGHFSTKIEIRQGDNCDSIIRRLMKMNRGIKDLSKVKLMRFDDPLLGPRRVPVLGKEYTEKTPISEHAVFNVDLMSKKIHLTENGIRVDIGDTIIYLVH
Outline: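 Human cytosolic or mitochondrial LeuRS, expressed in E. coli. Aminoacylation run at 30°C. At least six test-compound concentrations were tested, with enzyme amount set to form 10 pmol Leu-tRNALeu in 5 min. IC50 was taken from a fitted dose-response curve, as the mean of at least two independent experiments.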

S. pneumoniae = assay: Broth microdilution MIC, S. pneumoniae; assay type: cell-based; conditions: Streptococcus pneumoniae, 24 h, read-out: MIC, Bacteria, S. pneumoniae
Outline: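 S. pneumoniae clinical isolate, from paediatric community-acquired pneumonia. CLSI M7-A7 broth microdilution in Mueller Hinton broth with 2.5% lysed sheep blood, inoculum about 2 × 10^8 CFU/mL. Serial test-compound dilutions, 37°C for 24 h. MIC was the lowest concentration suppressing visible growth.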

SpLeuRS Y332D = biological target: T2, SpLeuRS Y332D (Streptococcus pneumoniae serotype 4, UniProt Q97SS0, Y332D); assay: Aminoacylation by SpLeuRS Y332D mutant; assay type: biochemical; conditions: 50 μM ZCL039
T2 sequence (Q97SS0 1-833 Y332D): T1 sequence (Q97SS0 1-833) with Y332D
Outline: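 Aminoacylation at 37°C, started with 4 mM ATP. Point mutants were made by site-directed mutagenesis. The MmLinker chimera has CP1 Lys226–Thr411 replaced by a nonapeptide. Means of three independent experiments.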

A549 = assay: Cell proliferation assay; assay type: cell-based; conditions: Homo sapiens, A549, read-out: IC50, Human cell lines, A549
Outline: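 Cells in DMEM/10% FBS, 37°C, 5% CO2. Seeded from 1 × 10^5 cells/mL and allowed to adhere overnight. Test compound added at 2.5–100 μg/mL (0.5% DMSO final), five wells per concentration. Incubated 0, 24, 48 or 72 h, then 4 h with MTS/PMS (20:1), and A492 read. DMSO and medium-only controls. IC50 by nonlinear regression against log concentration.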

SMILES: OB1OCc2ccc(C(O)c3ccccc3)cc21 (centres unmarked) [ZCL039, [6-(1-phenyl-1-hydroxylmethyl)]-1,3-dihydro-1-hydroxy-2,1-benzoxaborole]
- Effect on PPi exchange activity of SpLeuRS (SpLeuRS [1]): not affected
- kcat of SpLeuRS, substrate ATP (SpLeuRS [2]; +2 μM ZCL039): 6.35 ± 0.65 s⁻¹
- kcat of SpLeuRS, substrate Leu (SpLeuRS [2]; +2 μM ZCL039): 6.44 ± 0.55 s⁻¹
- kcat of SpLeuRS, substrate SptRNALeu (SpLeuRS [2]; +2 μM ZCL039): 6.62 ± 0.48 s⁻¹
- kcat of SpLeuRS, substrate ATP (SpLeuRS [2]; +8 μM ZCL039): 2.80 ± 0.32 s⁻¹
- kcat of SpLeuRS, substrate Leu (SpLeuRS [2]; +8 μM ZCL039): 2.61 ± 0.16 s⁻¹
- kcat of SpLeuRS, substrate SptRNALeu (SpLeuRS [2]; +8 μM ZCL039): 2.89 ± 0.24 s⁻¹
- Ki (SpLeuRS [2]; substrate ATP): 2.63 ± 0.26 µM
- Ki (SpLeuRS [2]; substrate Leu): 2.65 ± 0.22 µM
- Mode of inhibition with respect to ATP and Leu (SpLeuRS [2]; Km unaffected, maximum rates decreased): noncompetitive
- Mode of inhibition with regard to tRNALeu (SpLeuRS [2]; apparent Km and rate both reduced): uncompetitive
- IC50 (Human cytosolic LeuRS): > 250 µM
- Fold more sensitivity of SpLeuRS than human cytosolic LeuRS (Human cytosolic LeuRS; aminoacylation): over 150 fold
- Fold less sensitive than SpLeuRS (Human cytosolic LeuRS; human cytosolic and mitochondrial LeuRSs vs SpLeuRS): approximately 150 fold
- MIC (S. pneumoniae): 5 mg/L (≈ 20.8 µM)
- Effect on synthetic activity of Y332D mutant (SpLeuRS Y332D): did not affect
- IC50 (A549): > 200 µM
